We go through one molecule from ChEMBL document CHEMBL2390866, “Novel pyrimidoazepine analogs as serotonin 5-HT(2A) and 5-HT(2C) receptor ligands for the treatment of obesity” (Eur J Med Chem, 2013).

Active and inactive are the calls of the source. No cut-off for these calls is given here.

In series [1] the target is T1, Alpha-2A adrenergic receptor (Homo sapiens, UniProt P08913).
T1 sequence (P08913 whole entry): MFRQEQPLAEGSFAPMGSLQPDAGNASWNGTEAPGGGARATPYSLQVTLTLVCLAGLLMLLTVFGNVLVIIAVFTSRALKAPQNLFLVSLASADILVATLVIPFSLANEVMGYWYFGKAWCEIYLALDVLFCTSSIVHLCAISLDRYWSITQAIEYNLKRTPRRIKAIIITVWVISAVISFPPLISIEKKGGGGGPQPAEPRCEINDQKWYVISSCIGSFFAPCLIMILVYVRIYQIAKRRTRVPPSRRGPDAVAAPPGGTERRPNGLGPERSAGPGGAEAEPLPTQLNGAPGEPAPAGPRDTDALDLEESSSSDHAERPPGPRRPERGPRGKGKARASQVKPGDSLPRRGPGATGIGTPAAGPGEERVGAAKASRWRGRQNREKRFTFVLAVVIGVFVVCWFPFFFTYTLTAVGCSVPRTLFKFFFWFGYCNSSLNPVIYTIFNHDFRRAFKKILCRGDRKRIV
The series is described as follows: Binding affinity to adrenergic alpha2A receptor (unknown origin).

Series [2] has as its system Mus musculus. The series is described as follows: Antiobesity activity in B6.V/J ob/ob mouse assessed as inhibition of food intake at 25 mg/kg, po bid measured after 14 days relative to vehicle-treated control. In kind it is functional. To be noted: 336 h.
Series [3] deals with Mus musculus. The series is described as follows: Antiobesity activity in C57BL/6 mouse assessed as inhibition of body weight gain at 50 mg/kg, po qd measured after 14 days relative to vehicle-treated control. In kind it is functional. To be noted: C57BL/6, 336 h.
The nature of series [4]: Ratio of drug level from brain to plasma in Sprague-Dawley rat at 10 mg/kg, po measured at 2 hrs. In kind it is ADME, organism-based. Also on record: dose 10 mg/kg, route oral. Particulars: read-out: BPR. In a few lines: (§1)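 Rats fasted 12 h, then dosed orally by gavage or by bolus tail-vein injection at 2 ml/kg. Compound given as a 5 mg/ml solution in N-methyl-2-pyrrolidone/Tween 80/water (1:2:7). Samples taken at various times (n = 5) and stored at −70 °C. Plasma deproteinized with acetonitrile containing carbamazepine internal standard, then quantified by LC-MS/MS.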

Series [5] relates to Mus musculus. The series is described as follows: Antiobesity activity in B6.V/J ob/ob mouse assessed as inhibition of food intake at 12.5 mg/kg, ip measured up to 2 hrs relative to vehicle-treated control. In kind it is functional. To be noted: route intraperitoneal. An outline of the steps: (§2)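 Male mice were acclimated 1 week at 23 ± 3 °C and 50 ± 20% humidity, then fasted 24 h. They were dosed once intraperitoneally with vehicle or compound: 50 mg/kg in C57BL/6, or 12.5, 25 or 50 mg/kg in B6.V-Lep^ob/J. Food intake was measured at 2, 6 and 12 h versus vehicle control.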

The subject of series [6] is Mus musculus. As to the kind of experiment: Antiobesity activity in B6.V/J ob/ob mouse assessed as change in gonadal adipose tissue weight at 25 mg/kg, po bid measured after 14 days (reference value: 3.599 +/- 0.155 g). In kind it is functional.
Series [7] has as its system Mus musculus. As to the kind of experiment: Antiobesity activity in B6.V/J ob/ob mouse assessed as change in spleen weight at 5 mg/kg, po bid measured after 14 days (reference value: 0.097 +/- 0.052 g). In kind it is functional.
Series [8] can be described thus: Drug excretion in Sprague-Dawley rat at 10 mg/kg, po. In kind it is ADME, organism-based. Also on record: dose 10 mg/kg, route oral. Particulars: in vivo, read-out: Ae. An outline of the steps: as §1
Series [9] has as its system Mus musculus. The series is described as follows: Antiobesity activity in B6.V/J ob/ob mouse assessed as inhibition of food intake at 50 mg/kg, ip measured up to 6 hrs relative to vehicle-treated control. In kind it is functional. To be noted: route intraperitoneal. An outline of the steps:
as §2

Series [10] has as its system Mus musculus. The series is described as follows: Antiobesity activity in B6.V/J ob/ob mouse assessed as inhibition of food intake at 25 mg/kg, ip measured up to 12 hrs relative to vehicle-treated control. In kind it is functional. Particulars: route intraperitoneal. An outline of the steps: as §2
Series [11] in a line: Cmax in Sprague-Dawley rat at 10 mg/kg, po. In kind it is ADME, organism-based. Also on record: dose 10 mg/kg, route oral. To be noted: in vivo. An outline of the steps: as §1
The subject of series [12] is Mus musculus. The series is described as follows: Antiobesity activity in B6.V/J ob/ob mouse assessed as inhibition of food intake at 50 mg/kg, ip measured up to 2 hrs relative to vehicle-treated control. To be noted: route intraperitoneal. In kind it is functional. In a few lines:
as §2

A short description of series [13]: Mean residence time in Sprague-Dawley rat at 10 mg/kg, iv. In kind it is ADME, organism-based. Set-up: dose 10 mg/kg, route intravenous. To be noted: in vivo. An outline of the steps:
as §1

Series [14] deals with 5-hydroxytryptamine receptor 6 (Homo sapiens, UniProt P50406). The series is described as follows: Displacement of [3H]-LSD from human recombinant 5HT-6 receptor expressed in CHOK1 cell membranes after 60 mins. Set-up: species or system CHO-K1. An outline of the steps:
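CHO-K1 membranes expressing human 5-HT6 incubated with 1 nM [3H]LSD for 60 min at 27 °C in 50 mM Tris-HCl pH 7.4 containing 4 mM CaCl2 and 0.1% ascorbic acid. Terminated by filtration on glass-fiber filters presoaked in 0.5% PEI. Methiothepin defined nonspecific binding.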

Series [15] deals with Mus musculus. The series is described as follows: Antiobesity activity in B6.V/J ob/ob mouse assessed as […] at 25 mg/kg, ip measured after 12 hrs relative to vehicle-treated control. In kind it is functional. To be noted: route intraperitoneal.
In series [16] the test system is Mus musculus. As to the kind of experiment: Antiobesity activity in B6.V/J ob/ob mouse assessed as reduction of food intake at 25 mg/kg, po qd measured after 14 days. Also on record: dose 25 mg/kg. In kind it is functional, organism-based. In a few lines: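 Male ob/ob mice (B6.V-Lep^ob/J) received oral doses once daily for 14 days, with vehicle control. Food intake and body weight gain were followed.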

Series [17] concerns the target T2, Alpha-1A adrenergic receptor (Homo sapiens, UniProt P35348).
T2 sequence (P35348 whole entry): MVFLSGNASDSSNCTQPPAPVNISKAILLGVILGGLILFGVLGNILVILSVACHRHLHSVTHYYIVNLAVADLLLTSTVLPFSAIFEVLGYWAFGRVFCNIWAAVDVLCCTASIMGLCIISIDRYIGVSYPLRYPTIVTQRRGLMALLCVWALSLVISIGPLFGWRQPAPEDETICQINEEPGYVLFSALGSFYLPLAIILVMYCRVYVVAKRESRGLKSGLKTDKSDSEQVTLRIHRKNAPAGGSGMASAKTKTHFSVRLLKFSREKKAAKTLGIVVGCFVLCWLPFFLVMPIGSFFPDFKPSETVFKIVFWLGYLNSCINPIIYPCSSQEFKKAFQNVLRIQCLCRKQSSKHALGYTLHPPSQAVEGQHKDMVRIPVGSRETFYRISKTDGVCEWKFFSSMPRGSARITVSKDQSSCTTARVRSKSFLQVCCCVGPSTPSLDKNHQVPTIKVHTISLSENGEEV
The series is described as follows: Binding affinity to adrenergic alpha1A receptor (unknown origin).

Series [18] concerns Mus musculus. The series is described as follows: Antiobesity activity in B6.V/J ob/ob mouse assessed as change in liver weight at 5 mg/kg, po bid measured after 14 days (reference value: 3.396 +/- 0.162 g). In kind it is functional.
A short description of series [19]: Clearance in Sprague-Dawley rat at 10 mg/kg, iv. In kind it is ADME, organism-based. Set-up: dose 10 mg/kg, route intravenous. To be noted: in vivo. In a few lines:
as §1

Chain of 5-hydroxytryptamine receptor 6 (P50406 whole entry): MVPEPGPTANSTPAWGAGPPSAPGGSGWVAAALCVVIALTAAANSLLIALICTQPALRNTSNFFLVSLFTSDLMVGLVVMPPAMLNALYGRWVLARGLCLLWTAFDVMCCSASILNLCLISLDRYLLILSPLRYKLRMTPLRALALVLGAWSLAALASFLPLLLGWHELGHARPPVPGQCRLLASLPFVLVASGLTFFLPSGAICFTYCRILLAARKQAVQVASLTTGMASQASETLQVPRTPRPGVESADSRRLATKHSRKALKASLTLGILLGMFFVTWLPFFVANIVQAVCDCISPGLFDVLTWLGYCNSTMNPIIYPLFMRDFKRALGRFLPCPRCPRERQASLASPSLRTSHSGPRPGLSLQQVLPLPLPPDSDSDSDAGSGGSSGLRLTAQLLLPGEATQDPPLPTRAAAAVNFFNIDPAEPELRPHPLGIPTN

`Cl.Clc1cccc(Nc2nc(Cc3ccccc3)nc3c2CCNCC3)c1`: the concentration for half-maximal inhibition (IC50) in [1] was greater than 10 µM; in series [14], 0.0218 µM; in series [17] it was greater than 10 µM. Besides, the inhibition in vivo at 25 mg/kg in series [2] was determined as 15.2%; in [10], 77.8%; in [15] it was 51.1%. The inhibition in vivo at 50 mg/kg in series [3] stood at 18.8%; in series [9], 98.6%; in series [12], 99.8%. Further, the Kp at 2 h in series [4] was determined as 0.66. For the same molecule, the inhibition in vivo at 12.5 mg/kg in series [5] was determined as 98.6%. Also, the Activity in series [6] was 3.127 g; in series [7], 0.057 g; in series [18], 3.394 g. Besides, the dose excreted in [8] is 0.03%. Besides, the peak level in [11] (Cmax) was 70 ng/mL. For the same molecule, in series [13], the MRT is 1.88 h. Moreover, in series [16], the result was inactive. For the same molecule, in [19], the clearance is 97.2 mL/min/kg.
